Test results: ChEMBL document CHEMBL5696442, “Discovery of type II inhibitors of TGFβ-activated kinase 1 (TAK1) and mitogen-activated protein kinase kinase kinase kinase 2 (MAP4K2)” (J Med Chem, 2015)
Calls of active or inactive are those of the source. No cut-off for these calls is given here.

Experiments:
[1] = system: L929; test: Inhibition of TNF alpha induced IKKalpha/beta phosphorylation level in mouse L929 cells at 100 nM preincubated for 30 mins followed by TNF alpha stimulation and measured after 5 mins by Western blot analysis; format: functional, cell-based
Summary of the method: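 Mouse L929 cells were pretreated with compound at 100 nM for 30 min, then stimulated with TNFα for 5 min. Lysates were Western blotted for phospho-IKKα/β, with tubulin as loading control.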

[2] = target: Receptor tyrosine-protein kinase erbB-3 (Homo sapiens) (UniProt P21860); test: Inhibition of HER3/ErbB3 ACT labeling site in human A-375 cells at 0.5 uM by KiNativ Profiling analysis relative to control; format: cell-based
[3] = target: Serine/threonine-protein kinase WNK2 (Homo sapiens) (UniProt Q9Y3S1); test: Inhibition of Wnk2 ATP Loop labeling site in human A-375 cells at 0.05 uM by KiNativ Profiling analysis relative to control; format: cell-based
[4] = target: Serine/threonine-protein kinase Nek6 (Homo sapiens) (UniProt Q9HC98); test: Inhibition of NEK6 Lys2 labeling site in human A-375 cells at 0.05 uM by KiNativ Profiling analysis relative to control; format: cell-based
[5] = target: Mitogen-activated protein kinase kinase kinase 20 (Homo sapiens, UniProt Q9NYL2); test: Inhibition of ZAK (unknown origin) Lys1 labeling site by KiNativ Profiling analysis
[6] = target: Phosphatidylinositol 3-kinase catalytic subunit type 3 (Homo sapiens) (UniProt Q8NEB9); test: Inhibition of PIK3C3 ATP labeling site in human A-375 cells at 0.05 uM by KiNativ Profiling analysis relative to control; format: cell-based
[7] = target: Serine/threonine-protein kinase WNK2 (Homo sapiens) (UniProt Q9Y3S1); test: Inhibition of Wnk2 Lys2 labeling site in human A-375 cells at 5 uM by KiNativ Profiling analysis relative to control; format: cell-based
[8] = target: Glycogen synthase kinase-3 alpha (Homo sapiens) (UniProt P49840); test: Inhibition of GSK3A Lys2 labeling site in human A-375 cells at 5 uM by KiNativ Profiling analysis relative to control; format: cell-based
[9] = target: Mitogen-activated protein kinase kinase kinase kinase 4 (Homo sapiens, UniProt O95819); test: Inhibition of ZC1/HGK Lys1 labeling site in human A-375 cells at 0.5 uM by KiNativ Profiling analysis relative to control; format: cell-based
[10] = target: Serine/threonine-protein kinase MARK2 (Homo sapiens) (UniProt Q7KZI7); test: Inhibition of MARK2 Lys2 labeling site harbouring FIVHRDLKAENLLLDADMNIK in human A-375 cells at 5 uM by KiNativ Profiling analysis relative to control; format: cell-based
[11] = target: T1, Serine/threonine-protein kinase TAO1 (Homo sapiens) (UniProt Q7L7X3); test: Inhibition of TAO1 Lys2 labeling site in human A-375 cells at 0.5 uM by KiNativ Profiling analysis relative to control; format: cell-based
T1 sequence (whole entry): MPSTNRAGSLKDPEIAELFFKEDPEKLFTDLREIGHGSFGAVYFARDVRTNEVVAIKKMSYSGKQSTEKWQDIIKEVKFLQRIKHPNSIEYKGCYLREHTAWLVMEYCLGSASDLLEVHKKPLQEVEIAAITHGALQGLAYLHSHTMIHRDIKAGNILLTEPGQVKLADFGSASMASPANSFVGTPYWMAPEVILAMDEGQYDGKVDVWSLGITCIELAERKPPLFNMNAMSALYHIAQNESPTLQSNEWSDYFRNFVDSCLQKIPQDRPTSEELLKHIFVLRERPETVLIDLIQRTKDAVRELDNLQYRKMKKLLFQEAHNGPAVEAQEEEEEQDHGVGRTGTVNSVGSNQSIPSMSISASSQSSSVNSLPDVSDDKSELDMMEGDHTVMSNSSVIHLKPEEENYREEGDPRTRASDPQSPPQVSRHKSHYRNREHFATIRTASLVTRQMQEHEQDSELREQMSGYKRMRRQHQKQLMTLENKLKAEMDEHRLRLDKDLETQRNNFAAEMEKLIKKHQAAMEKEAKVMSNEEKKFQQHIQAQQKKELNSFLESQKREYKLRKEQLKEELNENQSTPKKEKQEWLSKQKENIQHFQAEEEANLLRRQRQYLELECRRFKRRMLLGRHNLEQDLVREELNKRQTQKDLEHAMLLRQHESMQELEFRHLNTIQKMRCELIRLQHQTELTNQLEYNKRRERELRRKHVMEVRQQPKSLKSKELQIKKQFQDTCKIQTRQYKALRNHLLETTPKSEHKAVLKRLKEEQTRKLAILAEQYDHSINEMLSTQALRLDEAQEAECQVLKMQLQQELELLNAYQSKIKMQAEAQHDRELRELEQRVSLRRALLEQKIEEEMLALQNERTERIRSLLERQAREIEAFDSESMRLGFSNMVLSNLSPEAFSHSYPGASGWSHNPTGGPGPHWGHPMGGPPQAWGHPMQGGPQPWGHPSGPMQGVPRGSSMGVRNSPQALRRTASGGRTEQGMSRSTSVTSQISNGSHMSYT

[12] = target: Focal adhesion kinase 1 (Homo sapiens) (UniProt Q05397); test: Inhibition of FAK Lys1 labeling site in human A-375 cells at 0.05 uM by KiNativ Profiling analysis relative to control; format: cell-based
[13] = target: Tyrosine-protein kinase Yes (Homo sapiens) (UniProt P07947); test: Inhibition of YES ACT labeling site in human A-375 cells at 5 uM by KiNativ Profiling analysis relative to control; format: cell-based
[14] = target: 5'-AMP-activated protein kinase catalytic subunit alpha-2 (Homo sapiens) (UniProt P54646); test: Inhibition of AMPKa2 Lys1 labeling site in human A-375 cells at 0.05 uM by KiNativ Profiling analysis relative to control; format: cell-based
[15] = target: Epidermal growth factor receptor (Homo sapiens) (UniProt P00533); test: Inhibition of EGFR ACT labeling site harbouring LLGAEEKEYHAEGGKVPIK in human A-375 cells at 0.5 uM by KiNativ Profiling analysis relative to control; format: cell-based
Summary of the method: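 Live A375 melanoma cells were treated with compound at 0.5 or 5 μM, then lysed. Lysates were labeled with a lysine-reactive ATP or ADP-biotin probe. The read-out was protection of each kinase probe-labeling site from labeling, relative to control.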

[16] = target: 3-phosphoinositide-dependent protein kinase 1 (Homo sapiens) (UniProt O15530); test: Inhibition of PDK1 Protein Kinase Domain in human A-375 cells at 0.5 uM by KiNativ Profiling analysis relative to control
[17] = target: Mitogen-activated protein kinase 10 (Homo sapiens, UniProt P53779); test: Inhibition of JNK3 Lys2 labeling site in human A-375 cells at 5 uM by KiNativ Profiling analysis relative to control; format: cell-based
[18] = target: Casein kinase II subunit alpha (Homo sapiens) (UniProt P68400); test: Inhibition of CK2a1 Protein Kinase Domain in human A-375 cells at 0.5 uM by KiNativ Profiling analysis relative to control; format: cell-based
Summary of the method: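 Live A375 melanoma cells were treated with compound at 5 or 0.5 μM. The cells were then lysed, and the lysates were labeled with a lysine-reactive ATP or ADP-biotin acyl probe (KiNativ). Inhibition is the compound's protection of each kinase labeling-site peptide from probe labeling, relative to untreated control.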

Chain of Serine/threonine-protein kinase WNK2 (Homo sapiens) (Q9Y3S1 whole entry): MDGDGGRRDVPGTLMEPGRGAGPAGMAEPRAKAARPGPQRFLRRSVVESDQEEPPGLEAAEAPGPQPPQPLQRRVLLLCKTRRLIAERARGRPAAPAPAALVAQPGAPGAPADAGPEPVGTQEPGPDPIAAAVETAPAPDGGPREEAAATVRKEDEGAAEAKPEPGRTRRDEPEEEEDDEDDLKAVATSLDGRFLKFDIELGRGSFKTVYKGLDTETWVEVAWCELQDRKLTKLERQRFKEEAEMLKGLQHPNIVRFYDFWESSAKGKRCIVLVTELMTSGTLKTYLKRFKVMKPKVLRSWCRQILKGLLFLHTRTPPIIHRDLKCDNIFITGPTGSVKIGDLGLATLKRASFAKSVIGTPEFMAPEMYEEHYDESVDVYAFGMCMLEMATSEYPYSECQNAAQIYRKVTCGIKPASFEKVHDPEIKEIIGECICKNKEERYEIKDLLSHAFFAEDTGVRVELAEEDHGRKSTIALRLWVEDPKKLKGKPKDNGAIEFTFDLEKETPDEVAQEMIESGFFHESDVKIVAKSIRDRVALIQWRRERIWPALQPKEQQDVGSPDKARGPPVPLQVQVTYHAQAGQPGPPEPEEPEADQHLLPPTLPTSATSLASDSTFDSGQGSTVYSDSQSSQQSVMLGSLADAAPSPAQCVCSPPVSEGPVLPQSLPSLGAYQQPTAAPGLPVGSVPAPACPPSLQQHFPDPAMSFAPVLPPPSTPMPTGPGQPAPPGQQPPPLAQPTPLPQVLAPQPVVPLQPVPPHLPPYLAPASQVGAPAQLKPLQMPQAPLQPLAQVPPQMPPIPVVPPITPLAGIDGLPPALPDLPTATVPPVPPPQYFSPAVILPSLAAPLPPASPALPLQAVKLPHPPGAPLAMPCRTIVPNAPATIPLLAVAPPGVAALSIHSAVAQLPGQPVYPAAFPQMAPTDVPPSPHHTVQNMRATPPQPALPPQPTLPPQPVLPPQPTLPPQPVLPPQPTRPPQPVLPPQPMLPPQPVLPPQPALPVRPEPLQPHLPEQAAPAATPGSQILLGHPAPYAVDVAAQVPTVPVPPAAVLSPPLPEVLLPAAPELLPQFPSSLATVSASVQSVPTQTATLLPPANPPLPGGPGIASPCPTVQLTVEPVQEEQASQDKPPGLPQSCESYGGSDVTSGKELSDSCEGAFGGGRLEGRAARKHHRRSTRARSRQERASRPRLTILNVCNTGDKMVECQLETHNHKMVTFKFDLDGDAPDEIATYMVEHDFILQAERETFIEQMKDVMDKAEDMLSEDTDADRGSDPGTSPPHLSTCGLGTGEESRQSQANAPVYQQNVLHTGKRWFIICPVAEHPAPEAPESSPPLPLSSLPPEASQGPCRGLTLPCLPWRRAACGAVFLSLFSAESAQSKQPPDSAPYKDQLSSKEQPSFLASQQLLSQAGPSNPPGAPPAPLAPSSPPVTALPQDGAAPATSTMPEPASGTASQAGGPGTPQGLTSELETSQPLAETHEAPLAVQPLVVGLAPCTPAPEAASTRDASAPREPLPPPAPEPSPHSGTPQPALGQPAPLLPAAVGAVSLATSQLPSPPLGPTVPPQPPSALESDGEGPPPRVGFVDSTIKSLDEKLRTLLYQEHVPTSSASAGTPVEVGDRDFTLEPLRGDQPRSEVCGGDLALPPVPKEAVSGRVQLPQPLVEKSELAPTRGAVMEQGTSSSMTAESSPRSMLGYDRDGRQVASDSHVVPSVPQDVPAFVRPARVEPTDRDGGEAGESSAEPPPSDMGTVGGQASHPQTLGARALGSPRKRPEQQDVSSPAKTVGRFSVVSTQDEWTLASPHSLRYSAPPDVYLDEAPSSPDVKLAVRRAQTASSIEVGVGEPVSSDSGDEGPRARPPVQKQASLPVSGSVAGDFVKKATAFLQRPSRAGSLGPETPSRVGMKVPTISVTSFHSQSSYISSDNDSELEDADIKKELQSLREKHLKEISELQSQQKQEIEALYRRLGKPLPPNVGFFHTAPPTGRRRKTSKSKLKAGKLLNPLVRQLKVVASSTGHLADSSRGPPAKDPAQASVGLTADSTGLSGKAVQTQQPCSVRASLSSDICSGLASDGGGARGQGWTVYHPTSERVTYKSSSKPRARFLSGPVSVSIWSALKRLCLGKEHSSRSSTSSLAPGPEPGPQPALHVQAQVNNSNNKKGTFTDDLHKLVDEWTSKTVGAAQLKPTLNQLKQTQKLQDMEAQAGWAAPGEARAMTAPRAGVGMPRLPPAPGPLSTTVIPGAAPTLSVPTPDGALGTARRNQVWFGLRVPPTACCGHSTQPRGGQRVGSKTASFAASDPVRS
Chain of Receptor tyrosine-protein kinase erbB-3 (Homo sapiens) (P21860 whole entry): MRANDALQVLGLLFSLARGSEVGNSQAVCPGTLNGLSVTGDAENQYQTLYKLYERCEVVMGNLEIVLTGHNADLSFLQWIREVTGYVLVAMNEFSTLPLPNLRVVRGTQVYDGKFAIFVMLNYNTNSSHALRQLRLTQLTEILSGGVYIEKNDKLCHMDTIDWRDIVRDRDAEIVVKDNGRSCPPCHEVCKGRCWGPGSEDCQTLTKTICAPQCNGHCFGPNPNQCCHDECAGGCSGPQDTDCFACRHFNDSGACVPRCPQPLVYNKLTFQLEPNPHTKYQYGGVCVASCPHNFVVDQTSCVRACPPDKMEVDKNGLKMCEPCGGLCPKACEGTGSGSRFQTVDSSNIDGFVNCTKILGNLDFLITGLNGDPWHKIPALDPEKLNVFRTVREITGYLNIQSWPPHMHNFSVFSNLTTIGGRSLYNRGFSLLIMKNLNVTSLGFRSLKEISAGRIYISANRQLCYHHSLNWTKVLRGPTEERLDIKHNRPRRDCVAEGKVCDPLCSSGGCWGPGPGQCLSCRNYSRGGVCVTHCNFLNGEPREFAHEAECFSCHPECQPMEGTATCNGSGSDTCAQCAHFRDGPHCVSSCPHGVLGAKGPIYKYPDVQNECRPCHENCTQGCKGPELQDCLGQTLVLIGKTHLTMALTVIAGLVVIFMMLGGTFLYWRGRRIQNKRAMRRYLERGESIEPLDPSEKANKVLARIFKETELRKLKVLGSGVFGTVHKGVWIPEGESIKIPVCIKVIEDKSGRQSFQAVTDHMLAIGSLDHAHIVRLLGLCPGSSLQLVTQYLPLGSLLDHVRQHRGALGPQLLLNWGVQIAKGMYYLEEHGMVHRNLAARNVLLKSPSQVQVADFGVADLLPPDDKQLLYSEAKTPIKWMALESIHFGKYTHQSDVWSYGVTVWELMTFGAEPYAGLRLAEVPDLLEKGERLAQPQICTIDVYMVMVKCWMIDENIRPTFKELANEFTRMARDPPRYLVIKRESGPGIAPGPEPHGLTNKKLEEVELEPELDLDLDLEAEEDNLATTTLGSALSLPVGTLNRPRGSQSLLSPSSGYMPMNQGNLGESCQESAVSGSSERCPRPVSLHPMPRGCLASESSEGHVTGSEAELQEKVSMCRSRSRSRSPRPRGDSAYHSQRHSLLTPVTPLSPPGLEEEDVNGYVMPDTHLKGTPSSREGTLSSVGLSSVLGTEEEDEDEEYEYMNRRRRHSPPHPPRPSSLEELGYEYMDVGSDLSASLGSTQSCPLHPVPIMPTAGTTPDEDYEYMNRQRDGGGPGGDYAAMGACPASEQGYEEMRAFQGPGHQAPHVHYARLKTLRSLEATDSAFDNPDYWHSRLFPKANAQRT
Chain of Tyrosine-protein kinase Yes (Homo sapiens) (P07947 2-543 limits assumed): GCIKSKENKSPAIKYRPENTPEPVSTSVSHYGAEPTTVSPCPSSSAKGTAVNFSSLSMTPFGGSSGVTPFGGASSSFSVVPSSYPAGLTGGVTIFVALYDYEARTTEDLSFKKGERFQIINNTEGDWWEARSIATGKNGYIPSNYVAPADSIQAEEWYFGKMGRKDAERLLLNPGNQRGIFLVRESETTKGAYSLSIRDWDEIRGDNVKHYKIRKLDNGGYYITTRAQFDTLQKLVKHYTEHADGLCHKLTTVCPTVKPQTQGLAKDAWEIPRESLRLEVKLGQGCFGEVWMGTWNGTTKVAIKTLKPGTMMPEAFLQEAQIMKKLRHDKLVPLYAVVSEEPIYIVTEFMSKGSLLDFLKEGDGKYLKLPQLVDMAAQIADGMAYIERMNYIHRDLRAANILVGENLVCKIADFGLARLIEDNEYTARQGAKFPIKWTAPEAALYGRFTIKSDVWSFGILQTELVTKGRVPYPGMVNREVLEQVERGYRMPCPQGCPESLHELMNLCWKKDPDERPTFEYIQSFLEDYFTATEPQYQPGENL
Chain of 5'-AMP-activated protein kinase catalytic subunit alpha-2 (Homo sapiens) (P54646 whole entry, looked up): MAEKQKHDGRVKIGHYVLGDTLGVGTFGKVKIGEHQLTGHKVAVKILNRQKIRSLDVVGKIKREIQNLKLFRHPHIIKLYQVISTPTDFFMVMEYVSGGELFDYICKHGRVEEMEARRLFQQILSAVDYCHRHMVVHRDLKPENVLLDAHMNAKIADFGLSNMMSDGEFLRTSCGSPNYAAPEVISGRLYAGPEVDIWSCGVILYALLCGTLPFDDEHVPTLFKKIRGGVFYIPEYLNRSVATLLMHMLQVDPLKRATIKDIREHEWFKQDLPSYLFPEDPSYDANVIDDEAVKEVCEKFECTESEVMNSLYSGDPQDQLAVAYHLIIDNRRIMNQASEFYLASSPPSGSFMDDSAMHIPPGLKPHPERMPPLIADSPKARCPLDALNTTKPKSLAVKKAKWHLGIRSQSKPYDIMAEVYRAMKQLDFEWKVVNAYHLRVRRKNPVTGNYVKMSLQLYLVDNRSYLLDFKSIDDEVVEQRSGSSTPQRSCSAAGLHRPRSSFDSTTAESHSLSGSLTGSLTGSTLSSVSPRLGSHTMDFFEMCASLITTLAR
Chain of Serine/threonine-protein kinase Nek6 (Homo sapiens) (Q9HC98 whole entry): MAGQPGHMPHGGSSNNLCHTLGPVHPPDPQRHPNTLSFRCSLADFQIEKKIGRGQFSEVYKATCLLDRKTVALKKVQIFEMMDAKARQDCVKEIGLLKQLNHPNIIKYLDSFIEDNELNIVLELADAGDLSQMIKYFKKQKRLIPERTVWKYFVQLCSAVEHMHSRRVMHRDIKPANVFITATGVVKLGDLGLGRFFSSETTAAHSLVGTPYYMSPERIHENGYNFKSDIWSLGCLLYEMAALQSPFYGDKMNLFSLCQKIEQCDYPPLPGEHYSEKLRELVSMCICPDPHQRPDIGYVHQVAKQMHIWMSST

Structure (SMILES)	inhibition [1]	inhibition [2]	inhibition [3]	inhibition [4]	IC50 [5]	inhibition [6]	inhibition [7]	inhibition [8]	inhibition [9]	inhibition [10]	inhibition [11]	inhibition [12]	inhibition [13]	inhibition [14]	inhibition [15]	inhibition [16]	inhibition [17]	inhibition [18]
CNc1cc(Oc2cc(C(=O)Nc3cc(-n4cnc(C)c4)cc(C(F)(F)F)c3)ccc2C)ncn1	inactive	–	–	–	–	–	–	–	–	–	–	–	–	–	–	–	–	–
CNc1cc(Oc2cc(C(=O)Nc3cc(N4CCN(C)CC4)cc(C(F)(F)F)c3)ccc2C)ncn1	inactive	–	–	–	–	–	–	–	–	–	–	–	–	–	–	–	–	–
CCN1CCN(Cc2ccc(NC(=O)c3ccc(C)c(Oc4ccnc5[nH]ccc45)c3)cc2C(F)(F)F)CC1	–	5.1%	2.4%	10.6%	0.698 µM	33.3%	-5.5%	33.7%	75.6%	12.9%	-5.6%	1%	89.6%	13.4%	4.8%	15.4%	90.3%	2%
CCN1CCN(Cc2ccc(NC(=O)c3ccc(C)c(/C=C/c4cnc5[nH]ccc5c4OC)c3)cc2C(F)(F)F)CC1	–	12.2%	5%	5.8%	0.469 µM	38.2%	14.3%	31.7%	26.3%	24.6%	6.6%	4.7%	> 99%	7.4%	-0.5%	4.4%	76.9%	12.9%
